Several values for one entry are separate records, joined by “and”; a condition that tells them apart may be missing. Identical values can stand only once.
System: HEK-293T
Assay: Multiplex assay against HEK293T
Assay type: toxicity, cell-based
Details: human
How it was run: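 Live cells were stained at seeding with Hoechst33342, BioTracker Green Microtubule Cytoskeleton Dye, MitoTracker Red and Annexin V Alexa Fluor 680, then imaged on a CQ1 microscope at 37°C and 5% CO2 after compound addition. CellPathfinder machine-learning gating split cells into Hoechst high-intensity objects or normal cells. Normal cells were split into healthy, pyknosed or fragmented nuclei, and pyknosed cells into mitotic or apoptotic. Tubulin, mitochondrial-mass and membrane-permeability phenotypes are per cents of healthy-nucleus cells.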

[1] = 12 h, 1 µM, compound concentration 1 uM
[2] = 12 h, 10 µM, compound concentration 10 uM
[3] = 24 h, 1 µM, compound concentration 1 uM
[4] = 24 h, 10 µM, compound concentration 10 uM
[5] = 48 h, 1 µM, compound concentration 1 uM
[6] = 48 h, 10 µM, compound concentration 10 uM

SMILES: S=c1[nH]nc(-c2cccs2)n1-c1ccccc1
- Population Apoptotic (%) [1]: 14.62% and 11.2%
- Population Fragmented Nuclei (%) [1]: 2.05% and 4.52%
- Population Hoechst High Intensity Objects (%) [1]: 1.01% and 0%
- Population Membrane Permeable-Phenotype (%) [1]: 0% and 4.35%
- Population Mitochondria Different-Phenotype (%) [1]: 35.03% and 21.74%
- Population Mitotic Cells (%) [1]: 85.38% and 88.8%
- Population Normal (%) [1]: 98.99% and 100%
- Population Pyknosed Nuclei (%) [1]: 44.37% and 80.65%
- Total Cell Count [1]: 296 and 155
- Population Apoptotic (%) [2]: 8.82% and 18.42%
- Population Fragmented Nuclei (%) [2]: 0.89% and 2.82%
- Population Hoechst High Intensity Objects (%) [2]: 0%
- Population Membrane Permeable-Phenotype (%) [2]: 0%
- Population Mitotic Cells (%) [2]: 91.18% and 81.58%
- Population Normal (%) [2]: 100%
- Population Pyknosed Nuclei (%) [2]: 40.24% and 80.28%
- Population Tubulin-Different-Phenotype (%) [2]: 9.05% and 25%
- Total Cell Count [2]: 338 and 142
- Population Apoptotic (%) [3]: 11.36% and 17.16%
- Population Fragmented Nuclei (%) [3]: 1.73% and 2.2%
- Population Hoechst High Intensity Objects (%) [3]: 0.76% and 0%
- Population Membrane Permeable-Phenotype (%) [3]: 0.26% and 2.27%
- Population Mitochondria Different-Phenotype (%) [3]: 13.46% and 15.91%
- Population Mitotic Cells (%) [3]: 88.64% and 82.84%
- Population Normal (%) [3]: 99.24% and 100%
- Population Pyknosed Nuclei (%) [3]: 25.38% and 73.63%
- Population Tubulin-Different-Phenotype (%) [3]: 8.97% and 6.82%
- Total Cell Count [3]: 524 and 182
- Population Apoptotic (%) [4]: 17.95% and 22%
- Population Fragmented Nuclei (%) [4]: 1.78% and 2.9%
- Population Hoechst High Intensity Objects (%) [4]: 0%
- Population Membrane Permeable-Phenotype (%) [4]: 0.53% and 0%
- Population Mitochondria Different-Phenotype (%) [4]: 11.35% and 2.94%
- Population Mitotic Cells (%) [4]: 82.05% and 78%
- Population Normal (%) [4]: 100%
- Population Tubulin-Different-Phenotype (%) [4]: 9.76% and 8.82%
- Population Fragmented Nuclei (%) [5]: 2.52% and 0.96%
- Population Healthy Nuclei (%) [5]: 87.46% and 66.83%
- Population Hoechst High Intensity Objects (%) [5]: 0.07% and 0%
- Population Membrane Permeable-Phenotype (%) [5]: 4.24% and 5.04%
- Population Mitochondria Different-Phenotype (%) [5]: 13.4% and 16.55%
- Population Mitotic Cells (%) [5]: 94.07% and 77.61%
- Population Normal (%) [5]: 99.93% and 100%
- Population Apoptotic (%) [6]: 10.32% and 16.67%
- Population Fragmented Nuclei (%) [6]: 2.79% and 3.68%
- Population Healthy Nuclei (%) [6]: 86.89% and 63.19%
- Population Hoechst High Intensity Objects (%) [6]: 0%
- Population Membrane Permeable-Phenotype (%) [6]: 5.38% and 1.94%
- Population Mitochondria Different-Phenotype (%) [6]: 11.04% and 20.39%
- Population Mitotic Cells (%) [6]: 89.68% and 83.33%
- Population Normal (%) [6]: 100%
